TCR CD3 inh = inhibitors of human TCR-CD3 interaction; inhibition, % at 9.4 µM; TAMRA-labeled TCR probe fluorescence, biochemical; 360,000 tested, 0.37% active; in the data active = inhibition above about 19%;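 also: recombinant mutant TCR 2C K166C tagged with TAMRA read by polarization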
DAGLB inh = diacylglycerol lipase beta (human) inhibition; inhibition, % at 5.17 µM; Q8NCG7; HEK293T DAGLB membrane lysate, EnzChek fluorogenic substrate; 340,000 tested, 0.059% active; in the data active = inhibition above about 34%
HTRA1 inhibitor = inhibitors of human serine peptidase HTRA1 | Q92743 | recombinant HTRA1, FP-rhodamine activity-based probe, fluorescence polarization | inhibition, % at 5.96 µM | 340,000 tested, 0.5% active; in the data active = inhibition above about 36%
ABHD4 inh = ABHD4 (mouse) inhibition, primary FP screen; Q8VD66; purified mABHD4, FP-Rh probe fluorescence polarization; inhibition, % at 8.92 µM; 370,000 tested, 0.54% active; AID 720543;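 active = inhibition exceeding the mean over every tested compound plus 3 SD, cut at about 30% in these data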
Target sequence (Q8VD66 whole entry, looked up): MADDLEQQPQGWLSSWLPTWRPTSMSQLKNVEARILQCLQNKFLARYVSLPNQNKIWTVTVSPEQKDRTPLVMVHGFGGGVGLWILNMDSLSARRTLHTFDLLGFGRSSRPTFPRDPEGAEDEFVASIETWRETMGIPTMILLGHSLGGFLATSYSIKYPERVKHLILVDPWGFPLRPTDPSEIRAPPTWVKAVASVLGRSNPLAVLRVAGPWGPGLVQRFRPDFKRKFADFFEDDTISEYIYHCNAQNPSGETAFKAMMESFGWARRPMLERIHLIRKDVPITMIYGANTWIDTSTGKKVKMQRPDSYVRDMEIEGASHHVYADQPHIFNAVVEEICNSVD
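Test system: mABHD4 protein; Read-out basis: % inhibition; Incubation: 45 min + 60 min at 25 °C; Repeats: single replicate; Technique: fluorescence polarization with parallel and perpendicular emission, 525/598 nm; Compound: 8.92 µM, single dose; Benchmarks: full inhibition S159A mutant plus DMSO, zero as sample-well median.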
SIAE primary = inhibitors of human sialic acid acetylesterase SIAE; Q9HAT2; SIAE FP-Rh probe binding, fluorescence polarization; inhibition, % at 9.66 µM; 370,000 tested, 0.69% active;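 active = inhibition above a cutoff: mean of compounds within the control limits plus 3 SD of those, cut at about 17% in these data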
SIAE inh conf = confirmation of human SIAE inhibitors; shares compounds with SIAE primary; SIAE FP-Rh activity-based probe, fluorescence polarization; inhibition, % at 9.66 µM; 2,300 tested, 13% active;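 active = mean inhibition of the replicates above the hit cutoff set in the primary screen, cut at about 17% in these data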;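 also: inhibitors lower polarization as more probe stays unbound to SIAE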
Each line names hits and unclear results; the compound was inactive in the other large screens (follow-up assays come after a bar, where shown). In the library only some 1.6% were active in any assay of this set; here they are far more common.

Cc1ccc(Cn2cc(CN(C(C)(C)C)S(=O)(=O)c3ccc(F)cc3Br)nn2)cc1	none (no result: TCR CD3 inh, DAGLB inh, HTRA1 inhibitor)
Cc1sc(N/N=C/c2cccnc2)nc1-c1ccccc1	SIAE primary 17.2 | SIAE inh conf inactive
O=C(c1ccc(N2C(=O)CCC2=O)cc1)N1CCCSC1=Nc1ccccc1	SIAE primary 29 | SIAE inh conf inactive
Cc1ccc(C)c(NC(=O)c2cccc3c2-c2ccccc2C3=O)c1	none (no result: TCR CD3 inh, DAGLB inh, HTRA1 inhibitor)
O=C1/C(=C\c2ccc(O)c(O)c2)SC(=S)N1Cc1ccccc1	none
COc1ccc(C2(O)CN(c3ccc(C)cc3)C3=[N+]2CCCC3)cc1 (stereo not drawn)	SIAE primary 20 | SIAE inh conf inactive
COc1cc(OC)c(OC)cc1CNC(=O)CCN1C(=O)c2cccc([N+](=O)[O-])c2C1=O	SIAE primary 18.8 | SIAE inh conf inactive
NS(=O)(=O)c1ccc(N/N=C/c2cn(-c3ccccc3)nc2-c2cccs2)cc1	SIAE primary 23 | SIAE inh conf inactive
Cc1cccc(N=C2NC(=O)/C(=C/C=C/c3ccco3)S2)c1C	SIAE primary 18.3 | SIAE inh conf inactive
C[C@H]1COc2cccc(N3CCCC3)c2S(=O)(=O)N1	none (no result: DAGLB inh, HTRA1 inhibitor)
CCn1c(CCNC(=O)c2ccc(Cl)cc2)n[nH]c1=S	SIAE primary 22 | SIAE inh conf inactive
COCCN(C(=O)c1cc(-c2ccco2)nc2ccccc12)c1c(N)n(Cc2ccccc2)c(=O)[nH]c1=O	SIAE primary 42 | SIAE inh conf inactive
CCOC(=O)[C@@]12CN(C(=O)OC(C)(C)C)CC=C1N(Cc1ccc(OC)cc1)C(=O)[C@H]2CC(=O)NCc1cccc(C(F)(F)F)c1	none (no result: TCR CD3 inh, DAGLB inh, HTRA1 inhibitor)
CCOc1ccc(NC(=O)CN(C)C(=O)c2c(C)nn(-c3ccccc3)c2Cl)cc1OCC	SIAE primary 19 | SIAE inh conf inactive
CCC(C)NC(=O)Nc1ccc(Br)cc1 (stereo not drawn)	none
O=C(O[C@H]1CC[C@@]23CCCN2C(=O)CCC[C@H]3C1)N1CCCC1	none (no result: TCR CD3 inh, DAGLB inh, HTRA1 inhibitor)
CC(C)(C)N(Cc1cn(CC2CCCCC2)nn1)S(=O)(=O)c1ccccc1Br	none (no result: TCR CD3 inh, DAGLB inh, HTRA1 inhibitor)
COCCN(CC(=O)Nc1cccc(C)c1C)C(=O)c1oc2c(Cl)cccc2c1C	SIAE primary 28 | SIAE inh conf inactive
COc1ccc(CN2CCN(Cc3ccccc3F)CC2)c(OC)c1	SIAE primary 17.3 | SIAE inh conf inactive
Cc1ccc(-n2c(SCc3cccc(F)c3)nc3ccccc3c2=O)cc1	none (no result: TCR CD3 inh, DAGLB inh, HTRA1 inhibitor)
COc1ccc(CN2CCN(Cc3ccc(C)cc3)CC2)c(OC)c1	none
CCOC(=O)[C@@]12CCCC=C1N(CCc1ccc(Cl)cc1)C(=O)[C@H]2CC(=O)NCC1CCCCC1	none (no result: TCR CD3 inh, DAGLB inh, HTRA1 inhibitor)
Clc1cc2cccnc2c2ccccc12	none
CC(C)CNS(=O)(=O)CC1NCc2cc3c(cc21)OCO3 (stereo not drawn)	none (no result: TCR CD3 inh, DAGLB inh, HTRA1 inhibitor)
COc1cccc(CNC(=O)Cn2c(-c3ccccc3)cc(C(C)=O)c2C)c1	none (no result: TCR CD3 inh, DAGLB inh, HTRA1 inhibitor)
N#C/C(=C\c1cc2ccccc2nc1N1CCOCC1)C(=O)Nc1ccc(N2CCOCC2)cc1	SIAE primary 20 | SIAE inh conf inactive
COc1ccccc1NC(=O)OC1CC2CC1[C@H]1CCCCN1[C@H]2C (stereo partly drawn)	none (no result: TCR CD3 inh, DAGLB inh, HTRA1 inhibitor)
COc1ccc(NS(=O)(=O)c2cc([N+](=O)[O-])ccc2N/N=C/c2c(C)[nH]c3ccccc23)cc1	none
Cc1ccc(OC(=O)N(C)C[C@H]2OCc3cn(nn3)CCCC(=O)N([C@@H](C)CO)C[C@@H]2C)cc1	none (no result: DAGLB inh, HTRA1 inhibitor)
COc1cc(Cn2nnc3ccccc32)cc(Br)c1O	SIAE primary 23 | SIAE inh conf inactive
CCNc1nc(N)c([N+](=O)[O-])c(Nc2cccc(Cl)c2)n1	none (no result: TCR CD3 inh, DAGLB inh, HTRA1 inhibitor)
Cc1ccc(C(=O)NCCc2n[nH]c(=S)n2C)cc1	none
Nc1ccc2nc(-c3cccc(-c4nc5ccc(N)cc5[nH]4)c3)[nH]c2c1	SIAE primary 25.8 | SIAE inh conf 36.7
C/C(=N\NC(=O)c1ccc([N+](=O)[O-])cc1)c1cc2ccccc2oc1=O	SIAE primary 17 | SIAE inh conf inactive
O=C(Nc1ccc(S(=O)(=O)Nc2nccs2)cc1)C1CCCCC1	SIAE primary 20 | SIAE inh conf inactive
O=C1C(CSCc2ccccc2)NC(=S)N1c1ccccc1 (stereo not drawn)	SIAE primary 100.2 (no result: DAGLB inh, HTRA1 inhibitor) | SIAE inh conf inactive
c1cc2c(cc1-c1cnc3n1CCC3)OCCO2	SIAE primary 17.3 | SIAE inh conf inactive
CC(C)(C)NC(=O)CN1C(=O)/C(=C/c2ccccc2)SC1=S	none
COC(=O)c1cc2c(c3c4ccccc4n(S(=O)(=O)c4ccc(OC)cc4)c13)C(=O)N(Cc1ccc(N(C)C)cc1)C2	none (no result: DAGLB inh, HTRA1 inhibitor)
COC(=O)c1cc2c(c3c4cc(F)ccc4n(S(=O)(=O)c4cccc(C)c4)c13)C(=O)N(Cc1ccc(C(F)(F)F)cc1)C2	none (no result: DAGLB inh, HTRA1 inhibitor)
CCOc1ccc(-n2c(SCC(=O)Nc3ccc(OCc4ccccc4)cc3)nnc2-c2ccc(Cl)cc2)cc1	none (no result: TCR CD3 inh, DAGLB inh, HTRA1 inhibitor)
Cc1ccc(C(=O)N2CCC(C(=O)NCc3ccco3)CC2)cc1	none
Cc1ccc(S(=O)(=O)N2CCN(C(=O)c3cccn3C)CC2)cc1	none (no result: TCR CD3 inh, DAGLB inh, HTRA1 inhibitor)
S=C(NCCCCN(Cc1ccc(Cl)cc1)c1ccc(Br)cn1)NCCCc1cnc[nH]1	SIAE primary 24 (no result: DAGLB inh, HTRA1 inhibitor) | SIAE inh conf 28
S=c1[nH]ncn1/N=C/c1ccccn1	SIAE primary 17.1 | SIAE inh conf inactive
COc1cc(OC)c(C2SCCCS2)cc1OC	SIAE primary 18.3 | SIAE inh conf inactive
CC1=CC(C)(C)Nc2ccc(OC(=O)CN3C(=O)c4ccccc4C3=O)cc21	none
CN(CCOC(=O)CCCc1ccccc1)C1CN(Cc2cn(Cc3ccccc3F)nn2)S(=O)(=O)C1 (stereo not drawn)	none (no result: TCR CD3 inh, DAGLB inh, HTRA1 inhibitor)
CC(=O)N1CCN(C2c3cccc4cccc(c34)C2NS(=O)(=O)c2ccccc2)CC1 (stereo not drawn)	SIAE primary 24 | SIAE inh conf inactive
O=S(=O)(NC1CCCc2ccccc21)c1cnc[nH]1 (stereo not drawn)	SIAE primary 26 | SIAE inh conf inactive
CCCCOc1ccc(C(=O)NC2CCCCN(C)C2=O)cc1 (stereo not drawn)	none (no result: DAGLB inh, HTRA1 inhibitor)
CCOC(=O)N/N=C/c1cn(Cc2ccc(Cl)cc2)c2ccccc12	SIAE primary 17.8 | SIAE inh conf inactive
Nc1cccc2c3c(oc12)CCCC3	SIAE primary 18 | SIAE inh conf inactive
CCC(C)N(C(=O)c1oc(=O)c2ccccc2c1-c1ccc(C)cc1)C(C)CC (stereo not drawn)	none (no result: TCR CD3 inh, DAGLB inh, HTRA1 inhibitor)
O=C(O)CSc1c2c(nc3cc(C(=O)N4CCOCC4)ccc13)CCCC2	SIAE primary 27 | SIAE inh conf inactive

Source: PubChem BioAssay
